Data: ChEMBL document CHEMBL1125932 (1991)
Converted amounts (≈) assume the structure as drawn.

Columns and labels:
Format in all cases: functional
HEL [1] = test: Concentration required to cause 50% reduction in HEL cell growth.; conditions: Homo sapiens; read-out: MIC
ESM [2] = test: Concentration required to inhibit TK-HSV-1 (B2006) induced cytopathogenicity in ESM cells by 50%; conditions: Homo sapiens
In short: (§1)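 Embryonic skin-muscle (ESM) cell cultures were infected with 100 CCID50 of virus (1 CCID50 being the infective dose for 50% of cultures).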

HEL [3] = test: Concentration required to inhibit TK-VZV (YSR) induced cytopathogenicity in HEL cells by 50%; conditions: Homo sapiens
HEL [4] = test: Concentration required to inhibit CMV (Davis) induced cytopathogenicity in HEL cells by 50%; conditions: Homo sapiens
ESM [5] = test: Concentration required to inhibit HSV-1 (McIntyre) induced cytopathogenicity in ESM cells by 50%; conditions: Homo sapiens; read-out: MIC; in short: as §1
ESM [6] = test: Concentration required to inhibit VV induced cytopathogenicity in ESM cells by 50%.; conditions: Homo sapiens; in short: as §1
ESM [7] = test: Concentration required to inhibit HSV-2(196) induced cytopathogenicity in ESM cells by 50%; conditions: Homo sapiens; read-out: MIC; in short: as §1
ESM [8] = test: Concentration required to inhibit HSV-1 (F) induced cytopathogenicity in ESM cells by 50%; conditions: Homo sapiens; read-out: MIC; in short: as §1
HEL [9] = test: Concentration required to inhibit TK-VZV (07-1) induced cytopathogenicity in HEL cells by 50%; conditions: Homo sapiens; read-out: MIC
HEL [10] = test: Concentration required to inhibit VZV (oka) induced cytopathogenicity in HEL cells by 50%; conditions: Homo sapiens; read-out: MIC
HEL [11] = test: Concentration required to inhibit CMV (AD-169) induced cytopathogenicity in HEL cells by 50%; conditions: Homo sapiens; read-out: MIC
ESM [12] = test: Concentration required to inhibit HSV-2(G) induced cytopathogenicity in ESM cells by 50%; conditions: Homo sapiens; read-out: MIC; in short: as §1
ESM [13] = test: Concentration required to inhibit HSV-1 (KOS) induced cytopathogenicity in ESM cells by 50%; conditions: Homo sapiens; read-out: MIC; in short: as §1
HEL [14] = test: Concentration required to inhibit VZV (YS) induced cytopathogenicity in HEL cells by 50%; conditions: Homo sapiens; read-out: MIC
ESM [15] = test: Concentration required to cause 50% reduction in cellular DNA synthesis in ESM cells; conditions: Homo sapiens; read-out: MIC
In short: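 In ESM cells, cellular DNA synthesis was monitored by incorporation of [methyl-3H]dThd. The value is the concentration causing a 50% reduction in incorporation.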

ESM [16] = test: Concentration required to inhibit HSV-2(lyons) induced cytopathogenicity in ESM cells by 50%; conditions: Homo sapiens; read-out: MIC; in short: as §1
ESM [17] = test: Concentration required to cause a microscopically detectable alteration of normal cell morphology in ESM cells; conditions: Homo sapiens
In short: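 ESM cells were examined under the microscope. The value is the minimum concentration causing a microscopically detectable change in normal cell morphology.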

ESM [18] = test: Concentration required to inhibit TK-HSV-1 ([…]) induced cytopathogenicity in ESM cells by 50%; conditions: Homo sapiens; in short: as §1
ESM [19] = test: Concentration required to inhibit VV induced cytopathogenicity in ESM cells by 50%; conditions: Homo sapiens; in short: as §1
HEL [20] = test: Concentration required to cause 50% reduction in HEL cell growth; conditions: Homo sapiens

SMILES | 50% cell growth inhibitory concentration (CC50) (HEL [1]) [µg/mL] | MIC (ESM [2]) [µg/mL] | MIC (HEL [3]) [µg/mL] | MIC (HEL [4]) [µg/mL] | EC50 for inhibiting virus-induced cytopathogenicity (ESM [5]) [µg/mL] | MIC (ESM [6]) [µg/mL] | EC50 (ESM [7]) [µg/mL] | EC50 (ESM [8]) [µg/mL] | EC50 (HEL [9]) [µg/mL] | EC50 (HEL [10]) [µg/mL] | EC50 (HEL [11]) [µg/mL] | EC50 (ESM [12]) [µg/mL] | 50% inhibitory concentration against virus-induced cytopathogenicity (EC50) (ESM [13]) [µg/mL] | EC50 (HEL [14]) [µg/mL] | IC50 (DNA synthesis inhibition) (ESM [15]) [µg/mL] | EC50 (50% inhibition of virus cytopathogenicity) (ESM [16]) [µg/mL] | MIC (ESM [17]) [µg/mL] | MIC (ESM [18]) [µg/mL] | MIC (ESM [19]) [µg/mL] | MIC (HEL [20]) [µg/mL]
Cc1cn2c(O)c3ncn(COCCO)c3nc2n1 | > 200 | > 400 | > 400 | > 400 | 1 | > 400 | 0.7 (≈ 2.66 µM) | 0.7 (≈ 2.66 µM) | 400 (≈ 1520 µM) | 20 (≈ 76 µM) | 200 (≈ 760 µM) | 2 (≈ 7.6 µM) | 0.7 | 25 (≈ 95 µM) | > 200 | 0.4 | > 400 | > 400 |  | 
OCC(CO)OCn1cnc2c(O)n3ccnc3nc21 | > 200 | > 400 | 300 (≈ 1070 µM) | 200 (≈ 716 µM) | 0.7 | > 400 | 2 (≈ 7.16 µM) | 0.7 (≈ 2.51 µM) | 400 (≈ 1430 µM) | 400 (≈ 1430 µM) | 150 (≈ 537 µM) | 2 (≈ 7.16 µM) | 0.7 | > 400 | > 200 | 0.7 | > 400 | 150 (≈ 537 µM) |  | 
OCCOCn1cnc2c(O)n3ccnc3nc21 | > 200 | > 400 | > 400 | > 400 | 20 | > 400 | 70 (≈ 281 µM) | 4 (≈ 16 µM) | > 400 | > 400 | > 400 | 20 (≈ 80.2 µM) | 20 | > 400 | > 200 | 10 | > 400 | > 400 |  | 
CCOC(Cn1c(N)nc2c(ncn2COC(CO)CO)c1=O)OCC | > 200 | > 400 | > 400 | > 400 | 20 | > 400 | 70 (≈ 188 µM) | 20 (≈ 53.9 µM) | > 400 | > 400 | > 400 | 70 (≈ 188 µM) | 70 | > 400 | > 100 | 20 | > 400 | > 400 |  | 
OC[C@H]1OC(n2cnc3c(O)n4ccnc4nc32)[C@H](O)[C@@H]1O (some centres not stated) |  | > 400 | > 400 | 400 (≈ 1300 µM) | > 400 |  | > 400 | > 400 | > 400 | > 400 | 400 (≈ 1300 µM) | > 400 | > 400 | > 400 | 150 (≈ 488 µM) | > 400 | > 400 | > 400 | > 400 | > 200
CCOC(Cn1c(N)nc2c(ncn2C2O[C@H](CO)[C@@H](O)[C@H]2O)c1=O)OCC (some centres not stated) | > 200 | > 400 | > 200 | > 400 | 100 | > 400 | > 400 | 100 (≈ 250 µM) | > 200 | > 200 | > 400 | > 400 | > 400 | > 200 | > 200 | 100 | > 400 | > 400 |  | 
Cc1cn2c(O)c3ncn(C4O[C@H](CO)[C@@H](O)[C@H]4O)c3nc2n1 (some centres not stated) |  | > 400 | > 200 | > 200 | > 400 |  | > 400 | > 400 | > 200 | > 200 | > 200 | > 400 | > 400 | > 200 | 150 (≈ 467 µM) | > 400 | > 400 | > 400 | > 400 | > 200
CCOC(Cn1c(N)nc2c(ncn2COCCO)c1=O)OCC | > 200 | > 400 | > 400 | > 400 | > 400 | > 400 | 20 (≈ 58.6 µM) | 70 (≈ 205 µM) | > 400 | > 400 | > 400 | > 400 | > 400 | > 400 | > 200 | 20 | > 400 | > 400 |  | 
Cc1cn2c(O)c3ncn(COC(CO)CO)c3nc2n1 | > 200 | 200 (≈ 682 µM) | 50 (≈ 170 µM) | 5 (≈ 17 µM) | 0.07 | > 400 | 0.07 (≈ 0.239 µM) | 0.07 (≈ 0.239 µM) | 15 (≈ 51.1 µM) | 4 (≈ 13.6 µM) | 4 (≈ 13.6 µM) | 0.07 (≈ 0.239 µM) | 0.07 | 10 (≈ 34.1 µM) | > 200 | 0.07 | > 400 | 20 (≈ 68.2 µM) |  | 
Nc1nc2c(ncn2COCCO)c(=O)[nH]1 [ACYCLOVIR] |  | 100 (≈ 444 µM) |  | 15 (≈ 66.6 µM) |  | > 200 |  |  |  |  |  |  |  |  |  |  | 400 (≈ 1780 µM) | 40 (≈ 178 µM) |  | 
Nc1nc2c(ncn2COC(CO)CO)c(=O)[nH]1 [GANCICLOVIR] |  | 7 (≈ 27.4 µM) |  | 1 (≈ 3.92 µM) |  | 20 (≈ 78.4 µM) |  |  |  |  |  |  |  |  |  |  | > 400 | 1 (≈ 3.92 µM) |  | 
